Screens: PubChem BioAssay, several laboratories
T cell modulator: modulates CD8 T cell binding to vesicles; actives 0.068% (n = 330,000); AID 2052; 2C CD8+ T cell-vesicle binding, flow cytometry; active compounds read low; response (vesicle binding), % at 7 µM;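 active means response, share of CD8 T cells binding vesicles, and their 90th percentile fluorescence all below set limits, cut at about 80% in these data, passing the limit was not always enough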;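 further: values below 100% mean blocked vesicle binding to the CD8+ T cells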
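Material: murine 2C transgenic CD8+ T lymphocytes / Also added: QL9-peptide-loaded Drosophila micro-vesicles bearing Ld, ICAM-1 and B7-1 / Schedule: binding step 1.5 h, 37 °C, antibody labelling 20 min, ice / Signal: flow cytometry, PE anti-B7-1 (FL2) versus Alexa647 anti-CD8 (FL8), PFA-fixed / Evaluation: percent CD8+ FL2 mean versus row control / Benchmarks: naked versus QL9-loaded vesicles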
beta cell repl: MIN6 beta-cell proliferation induction | MIN6 cells proliferation, ATPlite luminescence, 48 h; cells starved in 0.2% serum; 100% = growth in 10% serum | proliferation, % at 10 µM | actives 0.29% (n = 330,000) | AID 2380;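 active means compounds whose signal lies at least 3.5 SD above the mean of all wells on their plate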;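 further: 0% = DMSO-treated cells in low-serum medium and 100% = 10% serum control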
Rce1 inhib: yeast Ras-converting enzyme inhibition; Q03530; yeast membranes, quenched prenylated peptide cleavage fluorescence; calls only; actives 0.27% (n = 290,000); AID 2563;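 active means fall in fluorescence gain of 50% or more versus controls, with final raw signal at or below 3038400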;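 further: plate controls were neutral control wells for no effect and wells lacking membranes for full effect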
KLK7 zymogen act: activators of human kallikrein-7 zymogen; P49862; purified proKLK7, EDANS-DABCYL substrate fluorescence; 100% is mature enzyme control, 0% vehicle; activation, % at 7 µM; actives 0.9% (n = 370,000); AID 652039;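 active means activation above the mean of all tested compounds plus 3 SD, computed per campaign excluding outliers beyond control limits, cut at about 13% in these data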
Target sequence (P49862 whole entry, looked up): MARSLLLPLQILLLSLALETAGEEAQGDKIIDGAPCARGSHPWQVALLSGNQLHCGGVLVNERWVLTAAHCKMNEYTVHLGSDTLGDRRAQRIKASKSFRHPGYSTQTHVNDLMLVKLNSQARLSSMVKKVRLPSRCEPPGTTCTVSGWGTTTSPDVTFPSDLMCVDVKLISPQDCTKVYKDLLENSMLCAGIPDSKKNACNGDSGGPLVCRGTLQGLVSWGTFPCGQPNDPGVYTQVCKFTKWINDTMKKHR
CR mimetic SO: yeast age-related superoxide inhibition as caloric restriction mimetic; S. cerevisiae aged cells, superoxide DHE fluorescence; active compounds read low; AID 2690; superoxide response (% of plate mean), % at 10 µM; actives 0.18% (n = 330,000);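 active means superoxide response under a set limit, about three screen SD below normal, cut at about 65% in these data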;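 further: yeast aged for seven days with compound at 30 °C before DHE staining; 100% = average MFI of all compound-treated wells on the plate with controls excluded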
V-ATPase pH: alters yeast V-ATPase proton transport | S. cerevisiae, pHLuorin cytosolic pH fluorescence | response, % at 10 µM | actives 0.37% (n = 350,000); in the data active means response mostly above about 7.3%, no sharp cut-off; inactive means mostly below about 5.4%; further: actives read high
V-ATPase pH SP: regulators of yeast V-ATPase proton transport. shares compounds with V-ATPase pH. S. cerevisiae pHLuorin cytosolic pH. response, % at 10 µM. actives 2% (n = 980); in the data active means response above about 24%;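 further: plate controls were vehicle wells for no effect and positive control wells for full effect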
Numbers without * were called inactive; i = inactive; · = no result given. Hits are enriched below; roughly 1.9% of the tested compounds scored in any of these assays.

SMILES | T cell modulator | beta cell repl | Rce1 inhib | KLK7 zymogen act | CR mimetic SO | V-ATPase pH | V-ATPase pH SP
O=C(c1cnn2c(C(F)(F)F)cc(-c3cccs3)nc12)N1CCN(Cc2ccccc2)CC1 | 109 | 3 | i | -6 | 92 | 2 | ·
Cc1ccc(CC(=O)Nc2cc(C)ccn2)cc1 | 111 | -3 | i | 0 | 105 | 6 | ·
COc1cc(-c2cc(=O)c3ccccc3o2)ccc1O | 149 | 3 | i | 4 | 89 | 7.7* | 7
Cc1cc(C)cc(NC(=O)c2cc3c(=O)n4ccccc4nc3s2)c1 | 408 | -2 | i | 1 | 111 | 0 | ·
CC(=O)c1cc2c(ccc3ccccc32)oc1=O | 208 | 2 | i | 6 | 99 | -1 | ·
CN(C)C(=O)CN1CCN(c2nc3nonc3nc2N2CCCCC2)CC1 | 263 | -3 | i | 0 | 92 | 13* | 2
CC(C)CC1(C)CNC(=O)NC1 | · | · | · | 0 | · | 0 | ·
Cc1c(C)c2cc(Cl)c(OCC(=O)NCCCN3CCCC3=O)cc2oc1=O | · | · | · | 1 | · | 11* | 2
Cc1ccccc1CN1CCCCC(NC(=O)c2ccccc2)C1=O (configuration not stated) | · | · | · | 0 | · | · | ·
Cc1nnc(SC(C)C(=O)N(C)C2CCCCC2)n1N (configuration not stated) | 351 | -1 | · | 0 | 113 | 7.1* | 0
Cc1cc2c(cc(C(=O)N3CCC(C(=O)N4CCCC4)CC3)n2Cc2c(F)cccc2Cl)o1 | i | 4 | i | 0 | 101 | 10* | 2
CCOC(=O)CSCC(=O)Nc1c(C(=O)C2CC2)oc2ccccc12 | 306 | 0 | i | 0 | 108 | 7.5* | 1
COc1ccc(N(CC(=O)N2CCN(c3ccc(Cl)cc3)CC2)S(=O)(=O)c2c(C)n[nH]c2C)cc1 | 369 | -3 | i | 0 | 99 | 7.4* | -1
Cc1[nH]nc2c1C(c1ccco1)C(C#N)=C(N)O2 (configuration not stated) | 128 | -3 | i | -1 | 97 | 1 | ·
Cc1ccc(Cn2nnc3c(=O)[nH]c(C4CCCN(S(=O)(=O)c5ccc(F)cc5)C4)nc32)cc1 (configuration not stated) | 246 | -3 | i | 0 | 86 | 1 | ·
CCn1cc(CN2CCCC(CO)(Cc3cccc(Cl)c3)C2)cn1 (configuration not stated) | 422 | -2 | i | 0 | 91 | 13* | 1
O=c1cc(-c2ccco2)nc(-c2cccs2)o1 | 330 | 2 | i | 1 | 95 | 9.5* | 4
O=C(O)CCC(=O)NCC(=O)c1ccc(F)cc1 | 414 | -3 | i | 0 | 110 | 9 | -1
COC(=O)c1cc(S(=O)(=O)N2CCN(c3ccc(C(C)=O)cc3)CC2)c[nH]1 | 181 | -2 | i | 1 | 84 | 0 | ·
Cc1ccc(Cl)cc1N1CCN(C(=O)CNC(=O)c2ccc(Br)o2)CC1 | 667 | -2 | · | 0 | 114 | 8.1* | 6
N#Cc1cn(-c2ccccc2)nc1-c1cc2ccccc2oc1=O | 302 | -2 | i | 1 | 102 | -2 | ·
Cc1cc(=O)c(C(=O)O)nn1-c1ccc(Cl)cc1 | 185 | -1 | i | 0 | 85 | 3 | -1
CCOC(=O)C(CCCOc1ccc(C)cc1)C(=O)OCC | 705 | -3 | i | 0 | 101 | 9.6* | -6
COc1ccccc1CNC(=O)C1(C)CCCCN1C (configuration not stated) | · | · | · | 0 | · | · | ·
O[C@@H]1CN(C2CCN(Cc3ccccc3)CC2)CC[C@H]1N1CCCCCC1 | · | · | · | 0 | · | 11* | 0
CCOC(=O)c1cc2c(=O)n3cccc(C)c3nc2n(CCCOC)c1=NC(=O)c1cccnc1 | 931 | 0 | i | 9 | 102 | 0 | ·
